Consider four compounds from ChEMBL document CHEMBL1134798, “Pharmacological evaluation of a diarylmethylene-piperidine derivative: a new potent atypical antipsychotic?” (Bioorg Med Chem Lett, 2001).

The target in experiment [1] is Serotonin 2 (5-HT2) receptor (Homo sapiens, UniProt P41595+P28223+P28335). Kind of experiment: In vitro binding affinity for 5-hydroxytryptamine 2 receptor. It counts as protein assay.
Experiment [2] addresses T1, D(4) dopamine receptor (Homo sapiens, UniProt P21917).
T1 sequence (P21917 whole entry): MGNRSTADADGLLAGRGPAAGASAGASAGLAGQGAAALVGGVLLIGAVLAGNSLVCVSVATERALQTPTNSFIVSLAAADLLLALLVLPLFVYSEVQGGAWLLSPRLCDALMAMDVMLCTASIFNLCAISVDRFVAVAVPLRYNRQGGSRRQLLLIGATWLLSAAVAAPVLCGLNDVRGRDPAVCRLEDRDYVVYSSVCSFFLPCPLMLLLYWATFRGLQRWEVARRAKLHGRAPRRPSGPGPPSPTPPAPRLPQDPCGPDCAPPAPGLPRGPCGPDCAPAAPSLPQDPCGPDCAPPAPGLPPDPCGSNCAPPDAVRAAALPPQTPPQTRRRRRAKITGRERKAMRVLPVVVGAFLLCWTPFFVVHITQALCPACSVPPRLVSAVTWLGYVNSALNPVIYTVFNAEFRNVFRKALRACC
Put plainly: In vitro binding affinity for Dopamine receptor D4.

The species named for experiment [3] is Mus musculus. Put plainly: Anticholinergic effect evaluated in mice using oxotremorine induced salivation. It counts as functional. In a few lines:
(§1)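 Oxotremorine 0.25 mg/kg ip induced tremors and salivation. Compounds were given ip 30 min beforehand, groups of six mice. Scoring every 5 min over 30 min. ED50 from non-linear regression.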

For experiment [4], the species on record is Mus musculus. Kind of experiment: Lethality in mice evaluated in IRWIN-test. Type of experiment: functional. In a few lines:
(§2)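 Irwin observational test run to a standard protocol after ip administration.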

The species entered for experiment [5] is Mus musculus. Kind of experiment: Anticholinergic effect evaluated in mice using oxotremorine induced tremors. It counts as functional. In outline:
as §1

Experiment [6] is filed under the species Mus musculus. Put plainly: Induction of convulsions in mice evaluated in IRWIN-test. Type of experiment: functional. In outline:
as §2

The species named for experiment [7] is Mus musculus. Kind of experiment: Induction of sedation in mice evaluated in IRWIN-test. It counts as functional. In outline:
as §2

The test system of experiment [8] is Mus musculus. Put plainly: Effective dose required for inhibition of apomorphine(sc, 2.5 mg/kg ) induced climbing in mice on ip administration. Type of experiment: functional. The following applies: route intraperitoneal. In outline:
(§3)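 Apomorphine hydrochloride given sc at 2.5 mg/kg to induce climbing and stereotypy. Compounds dosed 30 min earlier, groups of eight mice. ED50 for each behaviour by non-linear regression.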

In experiment [9] the test system is Mus musculus. Put plainly: Effective dose required for inhibition of apomorphine(sc, 2.5 mg/kg ) induced climbing in mice on po administration. Type of experiment: functional. In outline: (§4)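 Mice were dosed po 30 min before apomorphine hydrochloride (2.5 mg/kg sc), in groups of eight. ED50 for inhibition of climbing or stereotypy was derived by non-linear regression.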

The subject of experiment [10] is Mus musculus. Put plainly: Effective dose required for inhibition of apomorphine(sc, 2.5 mg/kg ) induced stereotypy in mice on […]. Type of experiment: functional. In outline: as §4
Experiment [11] has as its system Mus musculus. Put plainly: Effective dose required for inhibition of DOI-induced head-twitches in mice on ip administration. It counts as functional. In a few lines:
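Head-twitches elicited by ip (±)-DOI hydrochloride, 1.6 mg/kg. Mice (groups of eight) pretreated ip 30 min before DOI. Twitches counted for 5 min starting 5 min after DOI. ED50 by non-linear regression.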

Experiment [12] has as its system Mus musculus. Put plainly: Decrease in number of avoidance responses in mice at a dose ~100 mg/kg. Type of experiment: functional. The following applies: at 100 mg/kg.
Experiment [13] concerns Mus musculus. Kind of experiment: Decrease in number of avoidance responses in mice at a dose ~110 mg/kg. It counts as functional.
Experiment [14] has as its system Mus musculus. Put plainly: Decrease in number of avoidance responses in mice at a dose ~115 mg/kg. It counts as functional.
In experiment [15] the test system is Mus musculus. Put plainly: Decrease in number of avoidance responses in mice at a dose ~60 mg/kg. Type of experiment: functional. The conditions noted are these: at 60 mg/kg.
The subject of experiment [16] is Mus musculus. Kind of experiment: Antagonistic activity on amphetamine-induced stereotypy at a dose of 100 umol/kg (p<0.05). It counts as functional.
Experiment [17] has as its system Mus musculus. Kind of experiment: Decrease in d-amphetamine-induced hyperactivity at a dose of 10 umol/kg (p<0.01). It counts as functional.
For experiment [18], the system named is Rattus norvegicus. Kind of experiment: Decrease in arterial blood pressure by the compound at a dose of 43.1-431 mg/kg in rats 24 hr after oral administration; No significant. Type of experiment: functional, organism-based. The conditions noted are these: Artery.
The subject of experiment [19] is Rattus norvegicus. Put plainly: Increase in heart rate by the compound at a dose of 43.1-431 mg/kg in rats on oral administration; No significant. Type of experiment: functional, organism-based.
Experiment [20] has as its system Mus musculus. Kind of experiment: Effective dose required for inhibition of apomorphine(sc, 2.5 mg/kg ) induced stereotypy in mice on ip administration. Type of experiment: functional. The conditions noted are these: route intraperitoneal. In outline: as §3
The test system of experiment [21] is Mus musculus. Put plainly: Anticholinergic effect evaluated in mice using oxotremorine induced salivation(ip). It counts as functional. In outline: (§5)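 Mice were dosed ip 30 min before oxotremorine (0.25 mg/kg ip), in groups of six. Salivation and tremors were scored every 5 min for 30 min. ED50 was derived by non-linear regression.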
Experiment [22] concerns Mus musculus. Kind of experiment: Anticholinergic effect evaluated in mice using oxotremorine induced tremors(ip). Type of experiment: functional. In outline: as §5
In experiment [23] the test system is Mus musculus. Put plainly: Decrease in number of avoidance responses in mice at a dose ~10 mg/kg. It counts as functional. The following applies: at 10 mg/kg.
The test system of experiment [24] is Mus musculus. Kind of experiment: Decrease in number of avoidance responses in mice at a dose ~25 mg/kg. Type of experiment: functional.
Experiment [25] has as its system Mus musculus. Put plainly: Decrease in number of avoidance responses in mice at a dose ~50 mg/kg. It counts as functional.
The subject of experiment [26] is Mus musculus. Put plainly: Induction of catalepsy up to a dose of 160 mg/kg when administered po in mice; No induction. Type of experiment: functional, organism-based. Also noted: dose 160 mg/kg.
Experiment [27] relates to Rattus norvegicus. Put plainly: Decrease in arterial blood pressure by the compound at a dose of 32.7 mg/kg in rats 0.5-2.5h after administration. It counts as functional, Artery.
Experiment [28] deals with Rattus norvegicus. Put plainly: Increase in heart rate by the compound at a dose of 10.5 mg/kg in rats. It counts as functional.

Activity calls are given as the source filed them. No cut-off for these calls is given here.

Consider `NC(=O)C1CCC(CN2CCC(=C(c3ccccc3)c3ccc(F)cc3)CC2)O1` (configuration not stated), for which, in experiment [1], the “Log Ki” value was -7.5. For the same compound, in experiment [2], the affinity, expressed as Ki, was 158 nM. Besides, the Activity in experiment [3] turned out to be 20; in experiment [4], 1000; in experiment [5] it was 32; in experiment [6] it was 320; in [7] it was 100. For the same compound, the ED50 stood at 46 µmol/kg in [8]; 140 µmol/kg in experiment [9]; 290 µmol/kg in [10]; 16 µmol/kg in experiment [11]; 69 µmol/kg in experiment [20]. Moreover, the “Decrease in No. of avoidence responses” value in experiment [12] turned out to be 27%; in [13], 45%; in [14], 80%; in [15], 12.5%. Further, the values for the Decrease in experiment [16] and in [17] were 13% and 44%, respectively. Besides, the “Decrease in arterial blood pressure” value in [18] was “inactive”. Further, the “Increase in heart rate” value in experiment [19] is “inactive”.

Regarding `CN1CCN(C2=Nc3cc(Cl)ccc3Nc3ccccc32)CC1` [CLOZAPINE], the Activity in experiment [21] is listed as 8; in experiment [4] it was 320; in experiment [22], 12; in [6], 180; in experiment [7], 3.2. The ED50 in experiment [8] is 28 µmol/kg; in experiment [9], 30 µmol/kg; in [10] it was 62 µmol/kg; in experiment [11], 1.5 µmol/kg; in experiment [20], 67 µmol/kg. The “Decrease in No. of avoidence responses” value in experiment [23] was 10%; in experiment [24] it was 65%; in [25], 85%. For the same compound, the Induction of catalepsy entry in [26] is “inactive”. For the same compound, in experiment [27], the “Decrease in arterial blood pressure” value is on record as 32%. Moreover, in experiment [28], the “Increase in heart rate” value was 49%.

On to `O=C(CCCN1CCC(O)(c2ccc(Cl)cc2)CC1)c1ccc(F)cc1` [HALOPERIDOL], for which the ED50 in experiment [8] came out at 0.32 µmol/kg; in experiment [11], 0.61 µmol/kg; in experiment [20], 0.31 µmol/kg.

`OCCOCCN1CCN(C2=Nc3ccccc3Sc3ccccc32)CC1` [QUETIAPINE]: the figures for the ED50 in experiment [8], in experiment [11] and in experiment [20] were 51 µmol/kg, 9 µmol/kg and 60 µmol/kg, respectively.

By Ki is commonly meant a dissociation constant, usually derived from enzyme kinetics or from competition with a known ligand. Read a low Ki as tighter binding. As usually defined, the ED50 is the dose at which the effect has come halfway, by size or by number of responders. Lower therefore signals an effect at a small dose.
